Measurements taken from ChEMBL document CHEMBL1772995, “Targeting the c-Kit Promoter G-quadruplexes with 6-Substituted Indenoisoquinolines” (ACS Med Chem Lett, 2010).
Where a name gives a salt, the structure may show the parent alone. Active and inactive are the calls of the source. The rule behind the calls is not given here.

Tests used:
[1] = Toxicity in human GIST882 cells expressing c-Kit at 20 uM after 24 hrs; format: cell-based; settings: gist882, 24 h
Nucleic Acid [2] = test: Binding affinity to human c-KIT1 (5'-FAM-GGGAGGGCGCTGGGAGGAGGG-TAMRA-3') DNA assessed as concentration required to cause half maximal change in melting temperature by FRET-melting assay (reference value: 54.4 degC); format: nucleic-acid assay
How it was run: (§1)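 Dual FAM/TAMRA-labelled oligonucleotides diluted in 60 mM potassium cacodylate, pH 7.4, annealed at 400 nM (94 °C for 10 min, cooled to room temperature at 0.1 °C/min), then mixed 1:1 with ligand solution to 200 nM DNA final. Melting read with excitation at 483 nm and emission at 533 nm, in triplicate. ΔTm taken across a range of ligand concentrations, with the ligand level giving half-maximal ΔTm also derived.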

Nucleic Acid [3] = test: Binding affinity to human c-KIT1 (5'-FAM-GGGAGGGCGCTGGGAGGAGGG-TAMRA-3') DNA assessed as change in melting temperature at 1 uM by FRET-melting assay (reference value: 54.4 degC); format: nucleic-acid assay; how it was run: as §1
Nucleic Acid [4] = test: Binding affinity to human c-KIT2 (5'-FAM-GGGCGGGCGCGAGGGAGGGG-TAMRA-3') DNA assessed as change in melting temperature at 1 uM by FRET-melting assay (reference value: 72.7 degC); format: nucleic-acid assay; how it was run: as §1
Nucleic Acid [5] = test: Binding affinity to human c-KIT2 (5'-FAM-GGGCGGGCGCGAGGGAGGGG-TAMRA-3') DNA assessed as concentration required to cause half maximal change in melting temperature by FRET-melting assay (reference value: 72.7 degC); format: nucleic-acid assay; how it was run: as §1
Nucleic Acid [6] = test: Binding affinity to human telomeric (5'-FAM-GGGTTAGGGTTAGGGTTAGGG-TAMRA-3') DNA assessed as change in melting temperature at 1 uM by FRET-melting assay (reference value: 59.4 degC); format: nucleic-acid assay; how it was run: as §1
Nucleic Acid [7] = test: Binding affinity to human telomeric (5'-FAM-GGGTTAGGGTTAGGGTTAGGG-TAMRA-3') DNA assessed as concentration required to cause half maximal change in melting temperature by FRET-melting assay (reference value: 59.4 degC); format: nucleic-acid assay; how it was run: as §1
cells = format: functional, cell-based; settings: Homo sapiens, GIST882, 96 h
HT-29 = test: cells; format: functional, cell-based; settings: Homo sapiens, HT-29, 96 h
[8] = molecular target: Mast/stem cell growth factor receptor Kit (Homo sapiens) (UniProt P10721); test: Inhibition of c-Kit mRNA expression in human GIST882 cells after 24 hrs by […] RT-PCR analysis; format: functional, cell-based
How it was run: (§2)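 GIST882 cells grown in RPMI 1640 with 10% FBS. 1 × 10^6 cells seeded in T25 flasks and treated 24 h with 0.8, 4 or 20 μM ligand, or DMSO control. Total RNA extracted; cDNA made from 1 μg RNA with oligo dT (55 °C, 1 h). qPCR annealing at 64 °C, single amplicon checked by melt curve. KIT mRNA normalised to β-actin or YWHAZ and given as % of control. Two independent experiments, each in triplicate.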

[9] = molecular target: Mast/stem cell growth factor receptor Kit (Homo sapiens) (UniProt P10721); test: Inhibition of c-Kit mRNA expression in human GIST882 cells at 4 uM after 24 hrs by […] RT-PCR analysis relative to control; format: functional, cell-based; how it was run: as §2
[10] = molecular target: Mast/stem cell growth factor receptor Kit (Homo sapiens) (UniProt P10721); test: Inhibition of c-Kit protein expression in human GIST882 cells after 24 hrs by immunoblotting; format: functional, cell-based
How it was run: (§3)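 GIST882 cells (1 × 10^6 per T25 flask) treated 24 h with 0.8, 4 or 20 μM ligand, or DMSO control. Lysed in RIPA buffer with protease and phosphatase inhibitors; 10–20 μg protein run on 8–16% SDS-PAGE, transferred to nitrocellulose and probed with anti-KIT. β-actin used as loading control; enhanced-luminescence detection.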

[11] = molecular target: Mast/stem cell growth factor receptor Kit (Homo sapiens) (UniProt P10721); test: Inhibition of c-Kit mRNA expression in human GIST882 cells at 20 uM after 24 hrs by […] RT-PCR analysis relative to control; format: functional, cell-based; how it was run: as §2
[12] = molecular target: Mast/stem cell growth factor receptor Kit (Homo sapiens) (UniProt P10721); test: Inhibition of c-Kit protein expression in human GIST882 cells at 20 uM after 24 hrs by immunoblotting; format: functional, cell-based; how it was run: as §3
Nucleic Acid [13] = test: Binding affinity to double stranded-DNA (50-FAM-TAT AGC TAT A-HEG-TAT AGC TAT A-TAMRA-30) assessed as concentration required to cause half maximal change in melting temperature by FRET-melting assay (reference value: 62.7 degC); format: nucleic-acid assay; how it was run: as §1
Nucleic Acid [14] = test: Binding affinity to double stranded-DNA (50-FAM-TAT AGC TAT A-HEG-TAT AGC TAT A-TAMRA-30) assessed as change in melting temperature at 1 uM by FRET-melting assay (reference value: 62.7 degC); format: nucleic-acid assay; how it was run: as §1

Sequence of Mast/stem cell growth factor receptor Kit (Homo sapiens) (P10721 whole entry): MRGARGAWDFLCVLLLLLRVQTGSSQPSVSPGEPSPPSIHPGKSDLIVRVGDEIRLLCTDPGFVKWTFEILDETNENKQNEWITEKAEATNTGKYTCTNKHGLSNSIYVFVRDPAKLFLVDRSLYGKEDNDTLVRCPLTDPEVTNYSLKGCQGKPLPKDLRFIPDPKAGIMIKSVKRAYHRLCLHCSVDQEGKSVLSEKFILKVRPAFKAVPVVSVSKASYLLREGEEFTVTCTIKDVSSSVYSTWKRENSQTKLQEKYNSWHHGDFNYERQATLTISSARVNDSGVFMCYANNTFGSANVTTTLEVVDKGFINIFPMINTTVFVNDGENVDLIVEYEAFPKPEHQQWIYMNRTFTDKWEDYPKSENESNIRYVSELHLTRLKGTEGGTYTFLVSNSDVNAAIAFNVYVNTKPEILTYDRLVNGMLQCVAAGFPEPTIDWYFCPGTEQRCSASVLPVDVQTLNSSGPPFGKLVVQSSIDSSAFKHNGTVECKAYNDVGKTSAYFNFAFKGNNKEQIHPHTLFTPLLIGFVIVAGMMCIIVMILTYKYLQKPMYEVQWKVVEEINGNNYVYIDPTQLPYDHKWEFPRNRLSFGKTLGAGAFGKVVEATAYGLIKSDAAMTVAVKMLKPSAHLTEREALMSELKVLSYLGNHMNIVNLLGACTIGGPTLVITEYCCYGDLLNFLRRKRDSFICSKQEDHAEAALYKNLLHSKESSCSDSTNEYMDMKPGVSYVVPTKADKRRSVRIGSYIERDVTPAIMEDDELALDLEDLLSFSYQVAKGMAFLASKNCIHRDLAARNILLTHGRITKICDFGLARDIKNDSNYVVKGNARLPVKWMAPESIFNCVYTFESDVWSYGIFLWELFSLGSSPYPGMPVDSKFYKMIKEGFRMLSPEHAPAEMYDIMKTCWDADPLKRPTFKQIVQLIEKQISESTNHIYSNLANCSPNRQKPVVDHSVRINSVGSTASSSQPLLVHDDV

Compound | Activity (Nucleic Acid [2]) [µM] | deltaTm (Nucleic Acid [3]) [K] | deltaTm (Nucleic Acid [4]) [K] | Activity (Nucleic Acid [5]) [µM] | deltaTm (Nucleic Acid [6]) [K] | Activity (Nucleic Acid [7]) [µM] | IC50 (cells) [µM] | IC50 (HT-29) [µM] | inhibition [8] | inhibition [9] [%] | inhibition [10] | inhibition [11] [%] | inhibition [12] | Activity (Nucleic Acid [13]) [µM] | deltaTm (Nucleic Acid [14]) [K] | Activity [1]
CN(C)CCCn1c2c(c3ccccc3c1=O)C(=O)c1ccccc1-2.Cl | 0.95 | 20.1 | 13 | 0.69 | 13 | 1.6 | 4.1 | 0.3 | Dose-dependent effect | 67 | Dose-dependent effect | 89 | Active | > 10 | 3.9 | Toxic
CN1CCN(CCCn2c3c(c4ccccc4c2=O)C(=O)c2ccccc2-3)CC1 | 0.59 | 25.9 | 12.2 | 0.84 | 17.6 | 0.98 | 13.9 | 0.7 |  |  |  |  |  | > 10 | 1.7 | 
O=C1c2ccccc2-c2c1c1ccccc1c(=O)n2CCCn1ccnc1 | > 10 | 11.7 | 13.2 | 0.62 | 6.3 | > 10 | 23 | 2.2 |  |  |  |  |  | > 10 | 0 | 
Cc1ccc(NC(=O)c2ccc(CN3CCN(C)CC3)cc2)cc1Nc1nccc(-c2cccnc2)n1 [IMATINIB MESYLATE] |  |  |  |  |  |  | 1.7 |  |  |  |  |  |  |  |  | 

Continued, in another order:

Activity (Nucleic Acid [2]) [µM] | deltaTm (Nucleic Acid [3]) [K] | deltaTm (Nucleic Acid [4]) [K] | Activity (Nucleic Acid [5]) [µM] | deltaTm (Nucleic Acid [6]) [K] | Activity (Nucleic Acid [7]) [µM] | IC50 (cells) [µM] | IC50 (HT-29) [µM] | inhibition [8] | inhibition [9] [%] | inhibition [10] | inhibition [11] [%] | inhibition [12] | Activity (Nucleic Acid [13]) [µM] | deltaTm (Nucleic Acid [14]) [K] | Compound | Activity [1]
0.93 | 23.7 | 14.4 | 0.72 | 14.4 | 1.63 | 5 | 0.4 |  |  |  |  |  | 9 | 4 | O=C1c2ccccc2-c2c1c1ccccc1c(=O)n2CCCN1CCCC1 | 
8.9 | 8.7 | 3.9 | 4.4 | 4.8 | > 10 | > 50 | > 50 |  |  |  |  |  | > 10 | 0.6 | O=C1c2ccccc2-c2c1c1ccccc1c(=O)n2CCCN1CCOCC1 | 
